Variants at the floor of the assay were thinned out.
B1: tRNA (parent)
chain: GUUCCGUUGGCGUAAUGGUAACGCGUCUCCCUCCUAAGGAGAAGACUGCGGGUUCGAGUCCCGUACGGAACG

Variants of: B1
Assay: yeast fitness relative to wild type (ratio to wild type); higher = fitter; tRNA-Arg(CCU), competitive growth, 37 C, YPD
Procedure, shortened: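 A pool of Saccharomyces cerevisiae strains, each with a tRNA-Arg(CCU) gene variant at the native genomic locus, was competed in YPD at 37°C for 24 hours across six parallel replicates. The variants had been chemically synthesised at a 3% per-site mutation rate over 69 sites, and gene amplicons before and after competition were read by 100-nucleotide paired-end sequencing. Darwinian fitness relative to wild type rested on changes in genotype frequencies. Genotypes required ≥ 100 starting reads, and estimates < 0.5 were set to 0.5.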

Row | Variant | yeast fitness
1 | GUUCCGUUAGCGUAGUGGUUACGCGUCCCCCUCCUAAGGAGAAGUCUGCGGGUUCGAGUCCCGUACGGAACG [G9A A15G A20U U28C A45U] | ≤ 0.5
2 | GUUCCGUUAGCGUAAUGGUAACGCGUCUCCCUCCUACGGAGAAGACUGCGGGUUCGAGUCCCGUACGGAACG [G9A A37C] | 0.918
3 | GUUCCGUUGGCGUAAUGGUAACGCGUCUCCCUCCUCAGCAGAAGACUGCGGGUUCGAGUCCCGUCCGGAACG [A36C G39C A65C] | 0.598
4 | GUUCUGUUGGCGUAAUGGUAACGCGUCUGACUCCUAAGGAGAAGACUGCGGGUUCGAGUCCCGGACGGCACG [C5U C29G C30A U64G A69C] | ≤ 0.5
5 | GUUCCGUUGGCGUAAUGGAAACGCGUCACCCUCCUAUGGAGUAGACUGCGGGUUCGAGUCCCGUACGGAACG [U19A U28A A37U A42U] | ≤ 0.5
6 | GUUCCGUUGGCGCAAUGGCAACGCGUCUCCCUCCUUAGGAGGAGACUGCGGAUUCGAGUACAGUACGGAACG [U13C U19C A36U A42G G52A C60A C62A] | ≤ 0.5
7 | GUUCCGUUGGCGUAAUGGUAACGCGUCUCCCUCCUAAGGAGAAGACUGCGGGUUCCAGUCCUGUACGGAUCG [G56C C62U A70U] | 0.598
8 | GUUCCGUUGGCGUAAUGGUAACGCGUGUCCCUCCUAAGGAGAGGACUGUGGGUUCGAGUCCCGUACGGAACG [C27G A43G C49U] | 0.59
9 | GUUCCGUUGGCGUAGUGGUAACGCGGCUCUCUCCUAAGGAGAAGACUGCGGGUUCGAGUCCCGUACGGAACG [A15G U26G C30U] | ≤ 0.5
10 | GUUUCGUUGGCGUAAUGGUAACGCGUCUCCCUCCUAAGGGGAAGACUGCGGGUUCGAGUGCCGUACGGAACG [C4U A40G C60G] | 0.544
11 | GUUCCGUUGGCGUAAUGGUCACGCGUCUCCCUCCUAAAGAGAAGACUGCGGGUUAGAGUCCCGUAUGGAACG [A20C G38A C55A C66U] | ≤ 0.5
12 | GUUCCGUUGGCGUACUGGUAACGCGUCUCCCUCCUAAGGAGAAGACUGCGGAUUCGAGUCCCGUAUGGAACG [A15C G52A C66U] | ≤ 0.5
13 | GUUCCGUUGGCGUAAAGGUAACGCGUCUCCCUCCUAAGGAGAAGACUCCGGGUUCGAGUCCCGUAUGGAACG [U16A G48C C66U] | 0.705
14 | GUUCAGUUGGCGUAAUGGUAACGCGUCUCCCUCAUAAGGAGAAGACUGCGGGUUCGAGUCCCGUACGCAACG [C5A C34A G68C] | ≤ 0.5
15 | GUUCCGUUGGCGUAGUGGUAACGGGUCUUCCUCGCAAGGAGAAGACUGUGGGUUCGAGUCCUGUACGGAACG [A15G C24G C29U C34G U35C C49U C62U] | ≤ 0.5
16 | GUUCCCUUGGCAUAAUGGUAACGCGUCUCCAUCCUAAGGAGAGGACUGCGGGUUCGAGUCCCGUACGGAACG [G6C G12A C31A A43G] | ≤ 0.5
17 | GUUCCGUUGGCGUAAUGGUAACGCGUCUCCCUCCUAAGGAGAAGACUACGGGUUCGAGUCGCGUACGGACCG [G48A C61G A70C] | 0.531
18 | GUUCCGUUGGAGUAAUGGUAACGCGUCUCCCAUCUAAGGAGAAGACUGCGGGUUCGAGUCCCGUACGCAACG [C11A U32A C33U G68C] | ≤ 0.5
19 | GUUCCGUUGGCGUAAUGGUAACGCGGCUGCCUCCUAAGGAGAAGACUGCGGGUUCGAGUCCUGUACGGAGCG [U26G C29G C62U A70G] | 0.61

Row | Variant | yeast fitness
20 | GUUCCAUUGGCGUAAUGGUUACGCGUCUCCCUCCUAAGGAGAAGACUGCGGGAUCGAAUCCCGUACGGAACG [G6A A20U U53A G58A] | 0.538
21 | GAUCCGUUGGCGUAAUGGUGACGCGUCUACCUCCUAAGGAGAAGUCUGCGGGUUCGAGUCCCGUACGGAACG [U2A A20G C29A A45U] | 0.538
22 | GUUCCGUUGGCGUAAUGGUAACGCGUUUCCCUCGUACGGAGAAGACUGCGGGUUCGAGUCCCGUACGGAACG [C27U C34G A37C] | ≤ 0.5
23 | GUUCCGUUGGCAUAAUGGGAACGCGUCUCCCUCCCAAGGUGGAGACUGCGGGUUCGAGUCCCGUACGGAACG [G12A U19G U35C A40U A42G] | ≤ 0.5
24 | GUUCCGUUGGCGUAAUGGUAACGCGUCUCCCUCCUAACGAGAAGACUGCAGGUUCGAGUCCCGUACGGAACG [G38C G50A] | 0.734
25 | GUUCUGUUGGCGUAAUCGUAACGCGUCUCCCUCCUAAGGAGAAGACUGCGGGUUCGAGUCCCGUACGGAACG [C5U G17C] | 0.721
26 | GUUCCGUGGGCGUAAUGGUAACGCGUCUCCCUCCUACGGAGAAGACUGCGGGUUCGAGUCCCGAACGGACCG [U8G A37C U64A A70C] | ≤ 0.5
27 | GUCCCGUUGGCGUAAUGGUAACGCGUCUCCCUCCUAAGGAGAAGACUGCGGGUUCGAGUCCCGUACGGCACG [U3C A69C] | 0.967
28 | GAUCCGUUGGCGUAAUGGUAACGCGUCUCCCUCCUAAGGAGAAGACUGCGGGUUCGAGUCCCGUAUGGACCG [U2A C66U A70C] | 0.641
29 | GUUCCAUUGGCGUAAUGGUAACGCGUCUCCCUCCUAAGGAGAAGACUGCGGGUUCGAGUCCCGUGCGGAACG [G6A A65G] | 0.88
30 | GUUCCGUUGGCGUAAUGGUAACGCGUCUCCCUCCUAAGGAGCAGACUGCGGGUUCCAGUCCCGUACGGAACG [A42C G56C] | 0.649
31 | GUUCCGUUGGCGUAAUGGUAGCGCGUCUCCCUCCUAAGGAGAAGACCGCGGGUUCGAGUCCCGUACGGAACG [A21G U47C] | 0.921
32 | GUUCCGAUGGCCUGAUGGUACCGUGUCUCCCUCCUAAAGAGAAGACUGCGGGUCCGAGUCCCGUAAGGAACG [U7A G12C A14G A21C C24U G38A U54C C66A] | ≤ 0.5
33 | GUUCCAUUGGCGUAAUGGUAACGCGUCUCCCUCCUAAGGAGAAGACUGCGGGUUCGAGUCGCGUACCGAACG [G6A C61G G67C] | 0.546
34 | GUUCCGUUGGCGUCAUCGUAACGCGUUUCCCUCCUAAGGAGAAGACGGCGGGUUCGAGUCCCGUACGGAACG [A14C G17C C27U U47G] | ≤ 0.5
35 | GUUCCGUUGGCGUAAUGAUAACGCGUUUCCCUCGUAAGGAGAAGACUCUGGGUUCGAGUCCCGUACGGAACG [G18A C27U C34G G48C C49U] | ≤ 0.5
36 | GUUCCGUUGGCGUAAUGGUAACGCGUCUCCCUCCUAAGGAGAAGACUGCGGGUUCGAGUCCUAUACGGACCG [C62U G63A A70C] | 0.583
37 | GUUCCGUUGGCGUAAUGGGAACGCGUCUCACUCCUAAGGAGAUGACUGCGGGUUCGAGUCCCGUACGGAACG [U19G C30A A43U] | 0.601
38 | GUUCCGUUGGCGUAAUGGUAACGCGUCUCCCUCCUAAGGAGAAGACUGCGCGUUCGAGUCCCGUCCGGAACG [G51C A65C] | 0.71
